Measurements reported in ChEMBL document CHEMBL5696442, “Discovery of type II inhibitors of TGFβ-activated kinase 1 (TAK1) and mitogen-activated protein kinase kinase kinase kinase 2 (MAP4K2)” (J Med Chem, 2015).
Calls of active or inactive are those of the source. No cut-off for these calls is given here.

Legend:
[1] = target: Hepatocyte growth factor receptor (Homo sapiens) (UniProt P08581); assay: Inhibition of MET (unknown origin) at 10 uM by Ambit Kinomescan binding assay
[2] = target: Cyclin-dependent kinase 15 (Homo sapiens) (UniProt Q96Q40); assay: Inhibition of PFTAIRE2 (unknown origin) at 10 uM by Ambit Kinomescan binding assay relative to control
[3] = target: T1, Mitogen-activated protein kinase kinase kinase 15 (Homo sapiens) (UniProt Q6ZN16); assay: Inhibition of MAP3K15 Lys1 labeling site harbouring IAIKEIPERDSR in human A-375 cells at 5 uM by KiNativ Profiling analysis relative to control; format: cell-based
T1 sequence (whole entry): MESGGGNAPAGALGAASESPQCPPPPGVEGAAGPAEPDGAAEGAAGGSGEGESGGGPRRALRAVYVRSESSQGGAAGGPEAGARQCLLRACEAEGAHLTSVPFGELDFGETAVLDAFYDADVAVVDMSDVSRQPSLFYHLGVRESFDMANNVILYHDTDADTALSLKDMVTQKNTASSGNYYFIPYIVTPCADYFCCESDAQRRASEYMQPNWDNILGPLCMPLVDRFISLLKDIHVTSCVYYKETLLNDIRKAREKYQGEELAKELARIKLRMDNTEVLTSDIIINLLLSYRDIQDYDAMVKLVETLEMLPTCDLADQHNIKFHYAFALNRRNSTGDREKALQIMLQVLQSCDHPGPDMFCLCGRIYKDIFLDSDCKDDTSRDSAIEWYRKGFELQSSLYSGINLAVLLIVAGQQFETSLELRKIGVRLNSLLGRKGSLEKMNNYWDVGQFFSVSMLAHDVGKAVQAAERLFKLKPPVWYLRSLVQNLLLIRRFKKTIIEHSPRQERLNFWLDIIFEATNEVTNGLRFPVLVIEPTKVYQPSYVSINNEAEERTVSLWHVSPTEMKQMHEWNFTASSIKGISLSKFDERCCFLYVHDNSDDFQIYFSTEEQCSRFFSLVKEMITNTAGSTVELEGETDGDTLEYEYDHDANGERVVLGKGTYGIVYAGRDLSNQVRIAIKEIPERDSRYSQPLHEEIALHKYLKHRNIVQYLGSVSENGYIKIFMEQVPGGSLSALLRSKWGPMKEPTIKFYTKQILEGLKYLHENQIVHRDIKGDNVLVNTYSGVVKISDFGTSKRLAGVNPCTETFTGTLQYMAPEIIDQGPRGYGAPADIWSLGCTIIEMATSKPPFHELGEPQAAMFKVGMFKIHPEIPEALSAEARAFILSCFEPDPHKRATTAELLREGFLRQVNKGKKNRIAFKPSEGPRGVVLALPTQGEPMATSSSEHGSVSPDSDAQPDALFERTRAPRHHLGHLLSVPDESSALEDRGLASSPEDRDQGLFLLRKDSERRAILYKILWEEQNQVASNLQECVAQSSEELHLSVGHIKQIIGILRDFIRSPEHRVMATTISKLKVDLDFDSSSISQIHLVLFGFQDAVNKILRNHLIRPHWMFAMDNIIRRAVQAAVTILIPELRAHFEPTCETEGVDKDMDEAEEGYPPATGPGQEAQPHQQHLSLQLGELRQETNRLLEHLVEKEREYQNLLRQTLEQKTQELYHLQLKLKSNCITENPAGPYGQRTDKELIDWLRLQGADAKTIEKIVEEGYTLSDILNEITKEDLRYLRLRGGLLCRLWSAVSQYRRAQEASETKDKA

[4] = target: Serine/threonine-protein kinase SMG1 (Homo sapiens) (UniProt Q96Q15); assay: Inhibition of SMG1 ATP labeling site harbouring DTVTIHSVGGTITILPTKTKPK in human A-375 cells at 0.5 uM by KiNativ Profiling analysis relative to control; format: cell-based
Chain of Serine/threonine-protein kinase SMG1 (Homo sapiens) (Q96Q15 whole entry): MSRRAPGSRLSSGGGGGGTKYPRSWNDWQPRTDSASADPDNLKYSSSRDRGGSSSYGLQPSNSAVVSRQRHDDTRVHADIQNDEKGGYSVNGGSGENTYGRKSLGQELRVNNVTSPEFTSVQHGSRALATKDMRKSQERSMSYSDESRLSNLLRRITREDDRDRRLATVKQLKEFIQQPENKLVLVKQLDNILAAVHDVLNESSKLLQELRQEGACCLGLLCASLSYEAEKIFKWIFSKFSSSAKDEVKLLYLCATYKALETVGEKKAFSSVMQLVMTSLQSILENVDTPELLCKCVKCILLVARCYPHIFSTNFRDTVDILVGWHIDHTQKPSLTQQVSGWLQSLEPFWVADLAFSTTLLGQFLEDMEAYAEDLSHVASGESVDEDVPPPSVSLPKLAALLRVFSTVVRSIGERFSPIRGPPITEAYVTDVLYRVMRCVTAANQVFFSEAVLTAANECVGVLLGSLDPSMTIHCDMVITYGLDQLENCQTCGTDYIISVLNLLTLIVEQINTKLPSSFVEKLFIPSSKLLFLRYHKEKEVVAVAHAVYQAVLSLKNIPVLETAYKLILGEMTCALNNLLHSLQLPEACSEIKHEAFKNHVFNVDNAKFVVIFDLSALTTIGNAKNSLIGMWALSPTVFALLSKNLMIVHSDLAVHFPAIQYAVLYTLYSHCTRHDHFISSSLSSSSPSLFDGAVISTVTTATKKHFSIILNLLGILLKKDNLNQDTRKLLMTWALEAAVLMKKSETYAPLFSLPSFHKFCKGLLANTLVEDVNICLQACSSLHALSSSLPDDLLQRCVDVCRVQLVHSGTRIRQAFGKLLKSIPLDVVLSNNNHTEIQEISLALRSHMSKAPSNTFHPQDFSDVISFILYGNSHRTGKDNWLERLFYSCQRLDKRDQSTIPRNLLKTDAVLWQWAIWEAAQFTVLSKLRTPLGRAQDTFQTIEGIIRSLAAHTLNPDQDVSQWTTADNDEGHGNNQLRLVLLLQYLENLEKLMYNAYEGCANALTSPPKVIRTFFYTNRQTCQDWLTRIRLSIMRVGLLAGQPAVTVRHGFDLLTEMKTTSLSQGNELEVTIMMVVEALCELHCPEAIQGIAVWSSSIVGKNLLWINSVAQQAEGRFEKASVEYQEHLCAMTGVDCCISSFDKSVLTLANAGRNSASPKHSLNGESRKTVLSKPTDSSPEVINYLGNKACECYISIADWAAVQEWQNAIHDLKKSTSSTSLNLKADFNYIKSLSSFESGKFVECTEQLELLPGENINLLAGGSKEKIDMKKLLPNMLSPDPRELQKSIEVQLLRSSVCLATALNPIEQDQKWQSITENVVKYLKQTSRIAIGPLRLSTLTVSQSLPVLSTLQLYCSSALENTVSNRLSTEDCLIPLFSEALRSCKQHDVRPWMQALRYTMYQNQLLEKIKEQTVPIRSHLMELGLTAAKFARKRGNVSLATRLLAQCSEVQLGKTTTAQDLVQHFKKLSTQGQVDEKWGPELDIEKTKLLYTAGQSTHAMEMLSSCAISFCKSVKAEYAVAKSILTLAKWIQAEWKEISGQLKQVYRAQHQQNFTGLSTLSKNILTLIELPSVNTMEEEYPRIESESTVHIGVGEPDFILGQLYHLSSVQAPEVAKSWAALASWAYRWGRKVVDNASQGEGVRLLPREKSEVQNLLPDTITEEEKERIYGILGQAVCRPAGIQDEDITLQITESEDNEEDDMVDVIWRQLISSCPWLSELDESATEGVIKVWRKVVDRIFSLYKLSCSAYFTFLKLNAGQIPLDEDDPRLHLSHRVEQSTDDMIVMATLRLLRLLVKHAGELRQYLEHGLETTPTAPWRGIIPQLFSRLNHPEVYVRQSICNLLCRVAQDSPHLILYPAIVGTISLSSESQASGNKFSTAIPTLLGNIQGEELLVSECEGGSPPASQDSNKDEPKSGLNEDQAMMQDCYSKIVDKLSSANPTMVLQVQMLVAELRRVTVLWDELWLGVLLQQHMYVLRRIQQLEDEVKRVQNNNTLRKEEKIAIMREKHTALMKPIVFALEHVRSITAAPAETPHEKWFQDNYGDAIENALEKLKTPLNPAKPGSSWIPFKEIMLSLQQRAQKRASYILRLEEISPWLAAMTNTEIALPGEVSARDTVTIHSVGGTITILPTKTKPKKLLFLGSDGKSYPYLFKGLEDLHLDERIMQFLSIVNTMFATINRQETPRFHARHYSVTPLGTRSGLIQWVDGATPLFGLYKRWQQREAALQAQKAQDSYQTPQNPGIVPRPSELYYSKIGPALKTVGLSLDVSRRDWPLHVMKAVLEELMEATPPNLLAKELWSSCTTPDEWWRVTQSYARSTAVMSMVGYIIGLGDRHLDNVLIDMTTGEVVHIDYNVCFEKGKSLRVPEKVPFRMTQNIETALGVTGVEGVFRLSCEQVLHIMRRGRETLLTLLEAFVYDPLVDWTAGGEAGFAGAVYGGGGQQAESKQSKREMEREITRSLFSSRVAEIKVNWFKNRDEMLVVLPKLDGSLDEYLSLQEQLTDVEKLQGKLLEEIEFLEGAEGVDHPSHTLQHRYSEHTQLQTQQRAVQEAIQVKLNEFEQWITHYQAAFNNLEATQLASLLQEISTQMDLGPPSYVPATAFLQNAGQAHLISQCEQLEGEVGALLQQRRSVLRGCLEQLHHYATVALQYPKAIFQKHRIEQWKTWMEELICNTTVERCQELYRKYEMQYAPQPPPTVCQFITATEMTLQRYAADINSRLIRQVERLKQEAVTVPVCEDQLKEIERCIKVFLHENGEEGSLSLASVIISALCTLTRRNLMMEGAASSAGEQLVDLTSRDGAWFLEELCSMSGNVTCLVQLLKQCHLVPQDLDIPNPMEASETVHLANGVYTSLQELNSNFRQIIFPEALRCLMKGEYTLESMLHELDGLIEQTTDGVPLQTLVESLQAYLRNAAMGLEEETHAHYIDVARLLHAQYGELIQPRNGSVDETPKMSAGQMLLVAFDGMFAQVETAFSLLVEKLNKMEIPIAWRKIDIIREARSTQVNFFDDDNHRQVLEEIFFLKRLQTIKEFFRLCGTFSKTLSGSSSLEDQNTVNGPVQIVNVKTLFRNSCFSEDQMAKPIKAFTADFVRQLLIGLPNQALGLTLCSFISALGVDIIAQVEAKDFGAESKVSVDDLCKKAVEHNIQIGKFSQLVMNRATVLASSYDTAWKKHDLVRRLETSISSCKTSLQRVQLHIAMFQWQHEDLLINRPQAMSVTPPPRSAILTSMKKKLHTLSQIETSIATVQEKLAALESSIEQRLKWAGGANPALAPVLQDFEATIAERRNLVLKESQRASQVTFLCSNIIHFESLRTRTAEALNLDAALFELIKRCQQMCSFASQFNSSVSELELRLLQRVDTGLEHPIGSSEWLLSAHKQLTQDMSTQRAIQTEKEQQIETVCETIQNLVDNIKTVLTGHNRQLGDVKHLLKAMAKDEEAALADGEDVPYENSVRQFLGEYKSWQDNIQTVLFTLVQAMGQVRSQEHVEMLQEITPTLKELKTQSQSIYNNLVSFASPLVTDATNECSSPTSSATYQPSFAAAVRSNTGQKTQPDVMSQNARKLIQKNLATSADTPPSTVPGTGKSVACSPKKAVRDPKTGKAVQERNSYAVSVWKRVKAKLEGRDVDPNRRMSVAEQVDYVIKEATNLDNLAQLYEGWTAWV
Method in brief: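 Live A375 melanoma cells treated with compound at 5 or 0.5 μM, then lysed. Lysate kinases were labeled with a lysine-reactive ATP or ADP-biotin probe. Inhibition was read as protection of labeling sites from the probe.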

[5] = target: Serine/threonine-protein kinase 10 (Homo sapiens) (UniProt O94804); assay: Inhibition of LOK K2 labeling site harbouring DLKAGNVLMTLEGDIR in human Huh-7 cells at 10 uM by KiNativ Profiling analysis relative to control; format: cell-based
Chain of Serine/threonine-protein kinase 10 (Homo sapiens) (O94804 whole entry, looked up): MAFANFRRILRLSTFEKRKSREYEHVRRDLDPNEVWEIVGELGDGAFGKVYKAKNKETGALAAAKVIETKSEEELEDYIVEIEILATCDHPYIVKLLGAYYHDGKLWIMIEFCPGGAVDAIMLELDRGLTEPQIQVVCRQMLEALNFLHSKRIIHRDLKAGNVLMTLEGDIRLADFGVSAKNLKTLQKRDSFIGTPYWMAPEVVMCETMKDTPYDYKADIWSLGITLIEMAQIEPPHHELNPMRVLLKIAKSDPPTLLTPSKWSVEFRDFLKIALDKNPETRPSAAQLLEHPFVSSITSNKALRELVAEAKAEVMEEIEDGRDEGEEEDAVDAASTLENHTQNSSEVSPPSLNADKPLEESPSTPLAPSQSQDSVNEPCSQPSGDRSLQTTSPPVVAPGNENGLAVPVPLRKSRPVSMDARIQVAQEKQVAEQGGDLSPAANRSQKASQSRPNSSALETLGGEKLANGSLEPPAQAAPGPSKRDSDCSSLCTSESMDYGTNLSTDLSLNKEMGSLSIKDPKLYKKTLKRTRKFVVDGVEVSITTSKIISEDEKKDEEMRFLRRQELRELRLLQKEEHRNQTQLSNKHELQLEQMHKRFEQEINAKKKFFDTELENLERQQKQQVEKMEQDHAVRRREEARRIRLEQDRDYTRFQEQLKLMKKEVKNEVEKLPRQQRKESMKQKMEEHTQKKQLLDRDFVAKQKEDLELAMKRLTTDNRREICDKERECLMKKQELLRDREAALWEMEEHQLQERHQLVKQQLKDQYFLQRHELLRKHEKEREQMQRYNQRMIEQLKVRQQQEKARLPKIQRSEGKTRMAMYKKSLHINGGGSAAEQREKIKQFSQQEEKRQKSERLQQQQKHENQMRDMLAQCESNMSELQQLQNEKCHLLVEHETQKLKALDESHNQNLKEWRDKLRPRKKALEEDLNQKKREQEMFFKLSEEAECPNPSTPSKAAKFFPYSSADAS

[6] = target: Dual specificity mitogen-activated protein kinase kinase; MEK1/2 (Homo sapiens) (UniProt P36507+Q02750); assay: Inhibition of MAP2K1/2 K2 labeling site in human Huh-7 cells at 1 uM by KiNativ Profiling analysis relative to control; format: cell-based
[7] = target: Atypical kinase COQ8B, mitochondrial (Homo sapiens) (UniProt Q96D53); assay: Inhibition of ADCK4 (unknown origin) at 1 uM by Ambit Kinomescan binding assay relative to control
Chain of Atypical kinase COQ8B, mitochondrial (Homo sapiens) (Q96D53 whole entry): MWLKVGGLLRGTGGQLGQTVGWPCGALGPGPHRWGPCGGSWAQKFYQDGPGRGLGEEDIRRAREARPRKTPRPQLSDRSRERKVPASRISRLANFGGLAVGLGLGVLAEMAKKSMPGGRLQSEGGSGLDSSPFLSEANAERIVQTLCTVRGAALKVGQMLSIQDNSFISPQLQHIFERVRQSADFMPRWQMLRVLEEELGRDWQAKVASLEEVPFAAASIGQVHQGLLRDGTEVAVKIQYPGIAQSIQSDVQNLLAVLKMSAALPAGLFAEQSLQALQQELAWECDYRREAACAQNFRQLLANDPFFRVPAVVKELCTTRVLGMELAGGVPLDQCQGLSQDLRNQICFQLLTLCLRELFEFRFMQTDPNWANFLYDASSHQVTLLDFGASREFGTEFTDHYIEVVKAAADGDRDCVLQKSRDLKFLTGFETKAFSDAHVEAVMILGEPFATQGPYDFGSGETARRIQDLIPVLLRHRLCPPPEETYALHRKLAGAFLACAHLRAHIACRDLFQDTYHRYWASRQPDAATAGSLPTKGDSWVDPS

Ephrin type-A receptor 2 = Ephrin type-A receptor 2 (Homo sapiens, UniProt P29317); assay: Inhibition of EPHA2 (unknown origin) at 1 uM by Ambit Kinomescan binding assay relative to control
[8] = target: Ribosomal protein S6 kinase alpha-2 (Homo sapiens) (UniProt Q15349); assay: Inhibition of N-terminal RSK3 kinase domain 1 (unknown origin) at 1 uM by Ambit Kinomescan binding assay relative to control
Method in brief: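 In vitro ATP-site competition binding assay against a panel of over 420 kinases (KinomeScan), with compound tested at 10 or 1 μM.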

[9] = target: 5'-AMP-activated protein kinase catalytic subunit alpha-1 (Homo sapiens) (UniProt Q13131); assay: Inhibition of AMPKa1 Lys2 labeling site in human A-375 cells at 5 uM by KiNativ Profiling analysis relative to control; format: cell-based
[10] = target: Serine/threonine-protein kinase Chk2 (Homo sapiens) (UniProt O96017); assay: Inhibition of CHK2 Lys1 labeling site in human A-375 cells at 0.5 uM by KiNativ Profiling analysis relative to control; format: cell-based
[11] = tested on: Leucine-rich repeat serine/threonine-protein kinase 2 (Homo sapiens), Q5S007 [G2019S]; assay: Inhibition of LRRK2 G2019S mutant (unknown origin) at 1 uM by Ambit Kinomescan binding assay relative to control; values are per cent of control

Row | Structure (SMILES) | inhibition [1] | inhibition [2] [%] | inhibition [3] [%] | inhibition [4] [%] | inhibition [5] [%] | inhibition [6] [%] | inhibition [7] [%] | percent of control (Ephrin type-A receptor 2) [%] | inhibition [8] [%] | inhibition [9] [%] | inhibition [10] [%] | residual activity [11] [%]
1 | CCN1CCN(Cc2ccc(NC(=O)c3ccc(C)c(Oc4ccnc5[nH]ccc45)c3)cc2C(F)(F)F)CC1 | inactive | 6 | -3.2 | -9.1 | 13.5 | 5.5 |  |  |  |  |  | 
2 | CCN1CCN(Cc2ccc(NC(=O)c3ccc(C)c(/C=C/c4cnc5[nH]ccc5c4OC)c3)cc2C(F)(F)F)CC1 |  |  |  |  |  |  | 81 | 1.2 | 68 | 18.5 | -4.8 | 71
